One data set deals with Protease (Human immunodeficiency virus 1, UniProt Q9YQ12). The data set can be described thus: Inhibition of recombinant HIV-1 protease expressed in Escherichia coli using Arg-Glu (EDANS)-Ser-Gln-Asn-Tyr-Pro-Ile-Val-Gln Lys(DABCYL)-Arg as substrate by spectrofluorometric analysis. The procedure, abridged: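 Recombinant HIV-1 PR refolded from E. coli inclusion bodies, active concentration set by active-site titration, final 30–40 nM. Assay at 25 °C in 10 mM sodium acetate, 1 M NaCl, 2% DMSO, pH 5.0. Fluorogenic substrate at 16.7 μM, inhibitor 0–200 μM (20 mM DMSO stocks). Hydrolysis followed at excitation 340 / emission 490 nm. Ki from fitting to tight-binding competitive inhibition equations.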

Data set [1] relates to MT4. The data set can be described thus: Cytotoxicity against human MT4 cells assessed as viable cells at 50 uM after 3 days by tryptan blue dye assay. It is filed as cell-based. Conditions: mt4, 72 h. The procedure, abridged: (§1)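 MT-4 cells seeded at 2 × 10⁵ cells/ml in RPMI with 10% heat-inactivated FBS, carrying carrier alone or inhibitor at 10, 50 or 100 μM (0.25% DMSO final), 37 °C, 5% CO₂. Viable cells counted by trypan blue exclusion after three days; triplicate.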

Data set [2] relates to MT4. Description: Cytotoxicity against human MT4 cells assessed as viable cells at 100 uM after 3 days by tryptan blue dye assay. It is filed as cell-based. Conditions: mt4, 72 h. In outline: as §1
The test system of data set [3] is Human immunodeficiency virus 1. The data set can be described thus: Antiviral activity against HIV-1 infected in human TZM-bl cells assessed as inhibition of viral replication at 50 to 100 uM by luciferase reporter assay. It is filed as functional, organism-based.

The source made the active and inactive calls. No cut-off for these calls is given here. Bounds are passed on as bounds.

Chain of Protease (Q9YQ12 whole entry): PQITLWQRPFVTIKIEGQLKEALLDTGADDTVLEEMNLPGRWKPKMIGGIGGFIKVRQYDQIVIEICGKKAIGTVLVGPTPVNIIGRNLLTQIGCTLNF

Consider `CCC(C)[C@@H]1N=C(C)c2ccc(C(=O)O)cc2N(Cc2ccc(C3CCCCC3)cc2)C1=O` (single isomer, unassigned), for which, on Protease, the Ki worked out at 53 µM. For the molecule `CC1=N[C@@H](C)C(=O)Nc2cc(C(=O)OC(C)(C)C)ccc21`, the Ki at Protease was above 200 µM.

Regarding `CCCCCCCCCCNC(=O)CN1C(=O)[C@@H](CC(C)C)N=C(C)c2ccc(C(=O)OC(C)(C)C)cc21`, the Ki at Protease was above 200 µM. As to `CC1=N[C@@H](CC(C)C)C(=O)Nc2cc(C(=O)O)ccc21`, the Ki on Protease was above 200 µM. On the same count and under the same terms, next, `CC1=N[C@@H](Cc2ccccc2)C(=O)N(Cc2ccc(C3CCCCC3)cc2)c2cc(C(=O)OC(C)(C)C)ccc21`: 54 µM; `CCC(C)[C@@H]1N=C(C)c2ccc(C(=O)OC(C)(C)C)cc2NC1=O` (single isomer, unassigned): above 200 µM; `CC1=NCC(=O)Nc2cc(C(=O)OC(C)(C)C)ccc21`: above 200 µM. On to `CC(C)C[C@H]1N=C(c2ccccc2)c2ccc(C(=O)O)cc2N(Cc2ccc(C3CCCCC3)cc2)C1=O`, for which, on Protease, the Ki came out at 68 µM. On to `CC1=N[C@H](CC(C)C)C(=O)N(CC(=O)NCCc2ccccc2)c2cc(C(=O)OC(C)(C)C)ccc21`, for which the Ki on Protease came out at 95 µM. Take `CC1=N[C@H](CC(C)C)C(=O)N(Cc2ccc(C3CCCCC3)cc2)c2cc(C(=O)O)ccc21`: the Ki on Protease turned out to be 19 µM. Also, the Activity result is listed as “Non-toxic” in the data set on MT4 [1] and “Toxic” in the data set with MT4 [2]. The inhibition result in data set [3] is “Active”. For `CC1=N[C@H](CC(C)C)C(=O)N(CC(=O)N2CCN(C(=O)OC(C)(C)C)CC2)c2cc(C(=O)OC(C)(C)C)ccc21`, on Protease, the Ki came to 143 µM. With `CC1=N[C@@H](Cc2ccccc2)C(=O)Nc2cc(C(=O)O)ccc21`, at Protease, the Ki was above 200 µM.

With `CC1=N[C@@H](Cc2ccccc2)C(=O)Nc2cc(C(=O)OC(C)(C)C)ccc21`, the Ki on Protease was found to be 64 µM. As to `CC1=N[C@H](CC(C)C)C(=O)N(CC(C)C)c2cc(C(=O)O)ccc21`, on Protease, the Ki was above 200 µM. `CC1=N[C@H](Cc2ccccc2)C(=O)N(Cc2ccc(C3CCCCC3)cc2)c2cc(C(=O)OC(C)(C)C)ccc21`: at Protease, the Ki came out at 131 µM. For `CC1=N[C@H](CC(C)C)C(=O)N(Cc2ccc(C(C)(C)C)cc2)c2cc(C(=O)OC(C)(C)C)ccc21`, the Ki at Protease was 147 µM. Still for that read-out and setting: the figure for `CC1=N[C@H](CC(C)C)C(=O)N(Cc2ccccc2)c2cc(C(=O)OC(C)(C)C)ccc21` is above 200 µM; for `CC(C)C[C@H]1N=C(c2ccccc2)c2ccc(C(=O)OC(C)(C)C)cc2N(Cc2ccc(C3CCCCC3)cc2)C1=O` it is 88 µM; for `CC1=N[C@H](CC(C)C)C(=O)N(CC(=O)N2CCNCC2)c2cc(C(=O)O)ccc21` it is above 200 µM. Consider `CC1=N[C@H](CC(C)C)C(=O)N(CC(=O)NCCc2ccccc2)c2cc(C(=O)O)ccc21`, for which, on Protease, the Ki is 75 µM. As for `CCCCCCCCCCCCCCCCNC(=O)CN1C(=O)[C@@H](CC(C)C)N=C(C)c2ccc(C(=O)O)cc21`, the Ki at Protease was found to be 11 µM. Also, the Activity entry in the data set with MT4 [1] and in the data set with MT4 [2] was “Toxic” throughout. Further, in data set [3], the inhibition entry was “Active”. Consider `CCCCCCCCCCNC(=O)CN1C(=O)[C@@H](CC(C)C)N=C(C)c2ccc(C(=O)O)cc21`, for which, at Protease, the Ki came out at 11 µM. Further, the Activity result is recorded as “Non-toxic” in the data set with MT4 [1] and “Toxic” in the data set with MT4 [2]. In addition, the inhibition result in data set [3] was “Active”. Turning to `CCC(C)[C@@H]1N=C(C)c2ccc(C(=O)OC(C)(C)C)cc2N(Cc2ccc(C3CCCCC3)cc2)C1=O` (single isomer, unassigned), the Ki at Protease is 108 µM. As to `CC1=N[C@H](CC(C)C)C(=O)N(Cc2ccc(C3CCCCC3)cc2)c2cc(C(=O)OC(C)(C)C)ccc21`, the inhibition constant (Ki) at Protease turned out to be 65 µM. On the same count and under the same terms, next, `CC1=N[C@H](CC(C)C)C(=O)N(Cc2ccccc2)c2cc(C(=O)O)ccc21`: above 200 µM; `CCCCCCCCCCCCCCCCNC(=O)CN1C(=O)[C@@H](CC(C)C)N=C(C)c2ccc(C(=O)OC(C)(C)C)cc21`: 165 µM; `CC1=NCC(=O)N(Cc2ccc(C3CCCCC3)cc2)c2cc(C(=O)OC(C)(C)C)ccc21`: 169 µM.

Take `CC1=N[C@@H](C)C(=O)N(Cc2ccc(C3CCCCC3)cc2)c2cc(C(=O)O)ccc21`: the Ki at Protease came to 56 µM.

Regarding `CC1=N[C@@H](CC(C)C)C(=O)N(Cc2ccc(C3CCCCC3)cc2)c2cc(C(=O)O)ccc21`, on Protease, the Ki stood at 27 µM. With `CC1=N[C@H](Cc2ccccc2)C(=O)Nc2cc(C(=O)OC(C)(C)C)ccc21`, the Ki at Protease amounted to 88 µM. Same read-out and setting: the figure for `CC1=N[C@@H](CC(C)C)C(=O)Nc2cc(C(=O)OC(C)(C)C)ccc21` is 193 µM. In the case of `CC1=N[C@H](CC(C)C)C(=O)Nc2cc(C(=O)OC(C)(C)C)ccc21`, at Protease, the Ki was above 200 µM. As to `CC1=N[C@H](CC(C)C)C(=O)N(CC(C)C)c2cc(C(=O)OC(C)(C)C)ccc21`, at Protease, the Ki was 89 µM. `CC1=NCC(=O)Nc2cc(C(=O)O)ccc21`: at Protease, the Ki is 199 µM. As to `CC1=N[C@H](CC(C)C)C(=O)N(CC(=O)N2CCN(C(=O)OCc3ccccc3)CC2)c2cc(C(=O)O)ccc21`, the Ki on Protease turned out to be 81 µM. With `CC1=N[C@H](CC(C)C)C(=O)N(Cc2ccncc2)c2cc(C(=O)OC(C)(C)C)ccc21`, the Ki on Protease was above 200 µM. On the same count and under the same terms, next, `CC1=N[C@H](Cc2ccccc2)C(=O)Nc2cc(C(=O)O)ccc21`: above 200 µM; `CC1=N[C@H](CC(C)C)C(=O)N(CC(=O)O)c2cc(C(=O)O)ccc21`: above 200 µM; `CC1=N[C@@H](C)C(=O)Nc2cc(C(=O)O)ccc21`: above 200 µM. As to `CC1=N[C@H](CC(C)C)C(=O)N(Cc2ccncc2)c2cc(C(=O)O)ccc21`, the Ki on Protease is above 200 µM. Take `CC1=N[C@H](CC(C)C)C(=O)N(Cc2ccc(-c3ccccc3)cc2)c2cc(C(=O)OC(C)(C)C)ccc21`: the Ki on Protease worked out at 62 µM. In the case of `CC1=N[C@H](CC(C)C)C(=O)N(CC(=O)N2CCN(C(=O)OCc3ccccc3)CC2)c2cc(C(=O)OC(C)(C)C)ccc21`, the inhibitory constant (Ki) on Protease was above 200 µM. On the same count and under the same terms, next, `CC1=N[C@H](CC(C)C)C(=O)Nc2cc(C(=O)O)ccc21`: above 200 µM. Regarding `CCCCCCNC(=O)CN1C(=O)[C@@H](CC(C)C)N=C(C)c2ccc(C(=O)O)cc21`, the Ki on Protease came out at 75 µM.

Regarding `CC1=N[C@@H](C)C(=O)N(Cc2ccc(C3CCCCC3)cc2)c2cc(C(=O)OC(C)(C)C)ccc21`, the Ki on Protease was found to be 88 µM.

With `CC1=N[C@H](CC(C)C)C(=O)N(CC(=O)N2CCN(C(=O)OCC3c4ccccc4-c4ccccc43)CC2)c2cc(C(=O)O)ccc21`, at Protease, the Ki is 49 µM.

For the molecule `CC1=N[C@H](Cc2ccccc2)C(=O)N(Cc2ccc(C3CCCCC3)cc2)c2cc(C(=O)O)ccc21`, the Ki at Protease was 72 µM. As for `CC1=NCC(=O)N(Cc2ccc(C3CCCCC3)cc2)c2cc(C(=O)O)ccc21`, the Ki at Protease was determined as 85 µM. Consider `CC1=N[C@H](CC(C)C)C(=O)N(CC(=O)OC(C)(C)C)c2cc(C(=O)OC(C)(C)C)ccc21`, for which the Ki at Protease was determined as 119 µM. For `CC1=N[C@@H](CC(C)C)C(=O)N(Cc2ccc(C3CCCCC3)cc2)c2cc(C(=O)OC(C)(C)C)ccc21`, the Ki on Protease stood at 76 µM. Take `CCCCCCNC(=O)CN1C(=O)[C@@H](CC(C)C)N=C(C)c2ccc(C(=O)OC(C)(C)C)cc21`: at Protease, the Ki was above 200 µM.

`CC1=N[C@H](CC(C)C)C(=O)N(Cc2ccc(-c3ccccc3)cc2)c2cc(C(=O)O)ccc21`: the Ki at Protease amounted to 21 µM. Besides, the figures for the Activity entry in the data set on MT4 [1] and in the data set on MT4 [2] were “Non-toxic” and “Toxic”, respectively. Further, the inhibition result in data set [3] was “Active”. On to `CCC(C)[C@@H]1N=C(C)c2ccc(C(=O)O)cc2NC1=O` (single isomer, unassigned), for which, at Protease, the Ki came out at 158 µM. Still for that read-out and setting: the figure for `CC1=N[C@H](CC(C)C)C(=O)N(Cc2ccc(C(C)(C)C)cc2)c2cc(C(=O)O)ccc21` is 46 µM; for `CC1=N[C@H](CC(C)C)C(=O)N(CC(=O)N2CCN(C(=O)OCC3c4ccccc4-c4ccccc43)CC2)c2cc(C(=O)OC(C)(C)C)ccc21` it is above 200 µM.

Turning to `CC1=N[C@@H](Cc2ccccc2)C(=O)N(Cc2ccc(C3CCCCC3)cc2)c2cc(C(=O)O)ccc21`, the Ki on Protease was found to be 47 µM.

(Values after ChEMBL document CHEMBL3627703, “Synthetic, structural mimetics of the β-hairpin flap of HIV-1 protease inhibit enzyme function” (Bioorg Med Chem, 2015).)
